From ChEMBL document CHEMBL4414559, “Proanthocyanidin Dimers and Trimers from Vitis vinifera Provide Diverse Structural Motifs for the Evaluation of Dentin Biomodification” (J Nat Prod, 2019)
The source made the active and inactive calls. No cut-off for these calls is given here.

What was measured:
Hathewaya histolytica = assay: Inhibition of Clostridium histolyticum collagenase-induced degradation of human molar dentin assessed as reduction in at 3.5 mg after 1 hr followed by collagenase treatment and measured after 24 hrs relative to control
In short: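 Resistance to proteolytic biodegradation is measured gravimetrically as percent mass gain or loss of the dentin. This avoids colorimetric, fluorescence or UV detection.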

[1] = Stability in human molar dentin at 3.5 mg after 1 hr by flexural assay; type: ADME, tissue-based, Dentine; details: in vitro
Dentine [2] = assay: Induction of modification in human molar dentin assessed as sum of percentage of apparent modulus elasticity and percentage of collagen remaining after […] at 3.5 mg; type: functional, tissue-based
Dentine [3] = assay: Induction of elasticity in human molar dentin assessed as fold change at 3.5 mg after 1 hr by flexural assay relative to untreated control; type: functional
Dentine [4] = assay: Induction of elasticity in human molar dentin at 3.5 mg after 1 hr by flexural assay; type: functional, tissue-based
In short: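 Read-out is modulus of elasticity (MPa), measured mechanically on the dentin. This avoids colorimetric, fluorescence or UV detection.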

SMILES	inhibition (Hathewaya histolytica) [%]	Stability [1]	Activity (Dentine [2])	fold change (FC) (Dentine [3])	Activity (Dentine [4])
Oc1cc(O)c2c(c1)O[C@H](c1ccc(O)c(O)c1)[C@H](O)[C@H]2c1c(O)cc(O)c2c1O[C@H](c1ccc(O)c(O)c1)[C@H](O)[C@H]2c1c(O)cc(O)c2c1O[C@H](c1ccc(O)c(O)c1)[C@@H](O)C2	70 to 80	Stable	Active	5	–
Oc1cc(O)c2c(c1)O[C@H](c1ccc(O)c(O)c1)[C@H](O)[C@H]2c1c(O)cc(O)c2c1O[C@H](c1ccc(O)c(O)c1)[C@@H](O)C2 [PROCYANIDIN B1]	–	Stable	–	–	inactive
Oc1cc(O)c2c(c1)O[C@H](c1ccc(O)c(O)c1)[C@H](O)[C@H]2c1c(O)cc(O)c2c1O[C@H](c1ccc(O)c(O)c1)[C@H](O)[C@H]2c1c(O)cc(O)c2c1O[C@@H](c1ccc(O)c(O)c1)[C@H](O)C2	70 to 80	Stable	Active	5.5	–
Oc1cc(O)c2c(c1)O[C@H](c1ccc(O)c(O)c1)[C@H](O)[C@H]2c1c(O)cc(O)c2c1O[C@H](c1ccc(O)c(O)c1)[C@H](O)C2 [PROCYANIDIN B2]	–	Stable	Active	–	inactive
Oc1cc(O)c2c(c1)O[C@H](c1ccc(O)c(O)c1)[C@@H](O)[C@@H]2c1c(O)cc(O)c2c1O[C@H](c1ccc(O)c(O)c1)[C@@H](O)C2	–	Stable	–	–	inactive
Oc1cc(O)c2c(c1)O[C@@H](c1ccc(O)c(O)c1)[C@H](O)[C@H]2c1c(O)cc(O)c2c1O[C@H](c1ccc(O)c(O)c1)[C@@H](O)C2	–	Stable	Active	–	inactive

Now from value to molecule, other results behind:

inhibition (Hathewaya histolytica) [%]	Stability [1]	SMILES	Activity (Dentine [2])	fold change (FC) (Dentine [3])	Activity (Dentine [4])
–	Stable	Oc1cc(O)c2c(c1)O[C@H](c1ccc(O)c(O)c1)[C@H](O)[C@H]2c1c(O)cc(O)c2c1O[C@@H](c1ccc(O)c(O)c1)[C@@H](O)C2	Active	–	inactive
–	Stable	Oc1cc(O)c2c(c1)O[C@H](c1ccc(O)c(O)c1)[C@H](O)[C@H]2c1c(O)cc(O)c2c1O[C@@H](c1ccc(O)c(O)c1)[C@H](O)C2	–	–	inactive
–	Stable	Oc1cc(O)c2c(c1)O[C@@H](c1ccc(O)c(O)c1)[C@H](O)[C@H]2c1c(O)cc(O)c2c1O[C@H](c1ccc(O)c(O)c1)[C@H](O)C2	Active	–	inactive
